Laboratory results reported in ChEMBL document CHEMBL1770071, “Multitargeted drugs discovery: balancing anti-amyloid and anticholinesterase capacity in a single chemical entity” (Bioorg Med Chem Lett, 2011).

Legend:
[1] = Inhibition of amyloid beta (1-42) aggregation at 10 uM by thioflavin T based fluorometric assay
Method in brief: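 Aβ1-42 self-induced aggregation, read by thioflavin T fluorescence, with Aβ1-42 to inhibitor ratio 5/1. Reported as % inhibition. Mean of two independent experiments, each in duplicate. Controls added compound to already-aggregated Aβ after ThT dilution to exclude ThT displacement.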

[2] = target: Acetylcholinesterase (Homo sapiens, UniProt P22303); test: Inhibition of human serum AChE
[3] = target: Cholinesterase (Homo sapiens, UniProt P06276); test: Inhibition of human serum BuChE
Method in brief: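 BuChE purified from human serum; activity read by Ellman's method. IC50 is the inhibitor concentration that cuts enzyme activity by 50%, taken as the mean of two independent measurements each run in duplicate.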

[4] = system: SH-SY5Y; test: Neuroprotective activity in human SH-SY5Y cells assessed as inhibition of amyloid beta(1-42)-induced neurotoxicity at 1 uM incubated for 3 hrs by MTT assay; assay type: functional; design: scale not given: the % may be the effect or the level left
Method in brief: (§1)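 Human neuronal-like SH-SY5Y cells exposed for 3 h to Aβ1–42 pre-aggregated to oligomers, with compound present. Viability read by MTT colorimetric assay. Result expressed as % inhibition of oligomer-induced neurotoxicity, mean ± SD of at least two independent experiments.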

[5] = system: SH-SY5Y; test: Neuroprotective activity in human SH-SY5Y cells assessed as inhibition of amyloid beta(1-42)-induced neurotoxicity at 10 uM incubated for 3 hrs by MTT assay; assay type: functional; design: scale not given: the % may be the effect or the level left; method in brief: as §1
[6] = system: SH-SY5Y; test: Neurotoxicity in human SH-SY5Y cells assessed as cell viability at 0.1 to 1 uM by MTT assay; assay type: toxicity, cell-based
[7] = Neurotoxicity in human SH-SY5Y cells assessed as decrease in cell viability by MTT assay; assay type: toxicity, cell-based
Method in brief: (§2)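 SH-SY5Y human neuronal-like cells treated with compound alone for 24 h, with viability read by colorimetric MTT assay. IC50 is the concentration giving 50% inhibition of neuronal viability. Range tested 1–50 µM.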

[8] = system: SH-SY5Y; test: Neurotoxicity in human SH-SY5Y cells assessed as decrease in cell viability at 1 to 50 uM by MTT assay; assay type: toxicity, cell-based; method in brief: as §2
[9] = system: SH-SY5Y; test: Neurotoxicity in human SH-SY5Y cells assessed as cell viability at 0.1 to 10 uM by MTT assay; assay type: toxicity, cell-based

Chain of Acetylcholinesterase (P22303 whole entry): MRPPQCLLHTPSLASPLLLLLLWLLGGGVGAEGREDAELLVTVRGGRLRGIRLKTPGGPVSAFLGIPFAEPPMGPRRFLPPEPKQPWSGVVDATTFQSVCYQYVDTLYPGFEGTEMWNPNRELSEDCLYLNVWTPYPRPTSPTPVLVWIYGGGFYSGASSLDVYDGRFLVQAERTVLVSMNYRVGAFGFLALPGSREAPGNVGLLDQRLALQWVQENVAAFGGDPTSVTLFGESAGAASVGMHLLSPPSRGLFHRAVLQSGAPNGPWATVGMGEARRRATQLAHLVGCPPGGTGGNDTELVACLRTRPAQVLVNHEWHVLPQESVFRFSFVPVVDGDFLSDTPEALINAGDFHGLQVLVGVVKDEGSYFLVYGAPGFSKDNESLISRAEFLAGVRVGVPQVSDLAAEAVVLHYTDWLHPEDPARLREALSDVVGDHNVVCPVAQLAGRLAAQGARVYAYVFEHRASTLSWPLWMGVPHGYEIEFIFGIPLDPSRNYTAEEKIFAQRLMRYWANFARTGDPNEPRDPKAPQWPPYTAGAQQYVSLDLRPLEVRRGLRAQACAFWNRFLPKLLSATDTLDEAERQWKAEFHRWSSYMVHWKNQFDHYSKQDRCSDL
Chain of Cholinesterase (P06276 whole entry): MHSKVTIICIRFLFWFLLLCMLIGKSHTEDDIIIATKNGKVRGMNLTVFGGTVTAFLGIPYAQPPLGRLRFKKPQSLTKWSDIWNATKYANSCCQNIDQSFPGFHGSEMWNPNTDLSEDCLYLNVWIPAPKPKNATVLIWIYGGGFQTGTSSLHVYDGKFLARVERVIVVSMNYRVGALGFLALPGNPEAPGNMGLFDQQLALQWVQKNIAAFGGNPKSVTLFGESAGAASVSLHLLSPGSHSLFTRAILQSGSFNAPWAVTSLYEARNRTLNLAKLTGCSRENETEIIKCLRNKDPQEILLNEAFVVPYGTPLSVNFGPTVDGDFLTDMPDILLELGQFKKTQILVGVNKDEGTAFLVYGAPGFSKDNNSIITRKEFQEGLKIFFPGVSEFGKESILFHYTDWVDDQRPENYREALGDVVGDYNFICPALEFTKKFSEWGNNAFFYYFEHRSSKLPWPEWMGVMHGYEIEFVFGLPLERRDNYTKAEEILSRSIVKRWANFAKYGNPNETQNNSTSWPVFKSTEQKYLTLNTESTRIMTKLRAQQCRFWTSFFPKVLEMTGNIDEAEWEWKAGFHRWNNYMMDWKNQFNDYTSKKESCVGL

For `O=C1C=C(NCCCCCCNCc2ccc(-c3nc4ccccc4s3)cc2)C(=O)C=C1NCCCCCCNCc1ccc(-c2nc3ccccc3s2)cc1`, the inhibition [1] was 25.7%, the IC50 [2] was 0.305 µM and the IC50 [3] was 27.3 µM.

In the case of `CCN(CCCCCCNC1=CC(=O)C(NCCCCCCN(CC)Cc2ccccc2OC)=CC1=O)Cc1ccccc1OC` [MEMOQUIN], the Activity [4] is reported as 70%, the Activity [5] is reported as 80% and the Activity [6] is reported as “Non-toxic”. It also gave an IC50 [7] of 19.4 µM.

Compound `O=C1C=C(NCCCNCc2nc3ccccc3s2)C(=O)C=C1NCCCNCc1nc2ccccc2s1` has an inhibition [1] of 16.2%, an Activity [4] of 25% and an IC50 [2] greater than 10 µM. For the same compound, the Activity [6] was “Non-toxic”, the IC50 [3] was greater than 10 µM and the Activity [8] was “Non-toxic”.

For `COc1cc(CNCCCNC2=CC(=O)C(NCCCNCc3ccc(O)c(OC)c3)=CC2=O)ccc1O`, the inhibition [1] was 22%, the Activity [4] was 25% and the Activity [9] was “Non-toxic”. The IC50 [2] was 0.198 µM, the IC50 [3] was 8.24 µM and the Activity [8] was “Non-toxic”.

`COc1cc(/C=C/C(=O)CC(=O)/C=C/c2ccc(O)c(OC)c2)ccc1O` gave an inhibition [1] of 34.4%.

`COc1cc(CNCCCCCCNC2=CC(=O)C(NCCCCCCNCc3ccc(O)c(OC)c3)=CC2=O)ccc1O` gave an inhibition [1] of 50.4%, an IC50 [2] of 0.102 µM and an IC50 [3] of 1.6 µM.

Work on `O=C1C=C(NCCCNCc2cc3ccccc3o2)C(=O)C=C1NCCCNCc1cc2ccccc2o1` yielded an inhibition [1] of 27.2%, an Activity [4] of 25% and an IC50 [2] of 21.8 µM. For the same compound, the Activity [6] was “Non-toxic”, the IC50 [7] was 14.8 µM and the IC50 [3] was 2.6 µM.

`O=C1C=C(NCCCCCCNCc2nc3ccccc3s2)C(=O)C=C1NCCCCCCNCc1nc2ccccc2s1` showed an inhibition [1] of 18.5%, an IC50 [2] of 22 µM and an IC50 [3] greater than 10 µM.

Work on `O=C1C=C(NCCCCCCNCc2cc3ccccc3o2)C(=O)C=C1NCCCCCCNCc1cc2ccccc2o1` yielded an inhibition [1] of 18.4%, an IC50 [2] greater than 10 µM and an IC50 [3] of 84.2 µM.

Work on `O=C1C=C(NCCCNCc2ccc(-c3nc4ccccc4s3)cc2)C(=O)C=C1NCCCNCc1ccc(-c2nc3ccccc3s2)cc1` yielded an inhibition [1] of 41.4%, an IC50 [2] of 31.4 µM and an IC50 [3] of 35.3 µM.
